Test results taken from ChEMBL document CHEMBL2424619, “Small-molecule ligands of methyl-lysine binding proteins: optimization of selectivity for L3MBTL3” (J Med Chem, 2013).

Key:
[1] = target: MBT domain-containing protein 1 (Homo sapiens, UniProt Q05BQ5); assay: Inhibition of MBTD1 (unknown origin) after 30 mins by AlphaScreen assay
How it was run: (§1)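 AlphaScreen competition with histone peptide. Compounds in 3-fold, 10-point dilutions, top 10 or 30 μM; buffer 20 mM Tris pH 8.0, 25 mM NaCl, 2 mM DTT, 0.05% Tween-20. Protein-peptide mix 30 min RT, then streptavidin donor plus nickel-chelate acceptor beads (GST acceptor beads for GST-tagged PHF23, JARID1A) 30 min RT dark. Protein-free His6-biotin peptide counterscreen.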

[2] = target: T1, Lethal(3)malignant brain tumor-like protein 4 (Homo sapiens, UniProt Q8NA19); assay: Inhibition of L3MBTL4 (unknown origin) after 30 mins by AlphaScreen assay; how it was run: as §1
T1 sequence (Q8NA19 whole entry): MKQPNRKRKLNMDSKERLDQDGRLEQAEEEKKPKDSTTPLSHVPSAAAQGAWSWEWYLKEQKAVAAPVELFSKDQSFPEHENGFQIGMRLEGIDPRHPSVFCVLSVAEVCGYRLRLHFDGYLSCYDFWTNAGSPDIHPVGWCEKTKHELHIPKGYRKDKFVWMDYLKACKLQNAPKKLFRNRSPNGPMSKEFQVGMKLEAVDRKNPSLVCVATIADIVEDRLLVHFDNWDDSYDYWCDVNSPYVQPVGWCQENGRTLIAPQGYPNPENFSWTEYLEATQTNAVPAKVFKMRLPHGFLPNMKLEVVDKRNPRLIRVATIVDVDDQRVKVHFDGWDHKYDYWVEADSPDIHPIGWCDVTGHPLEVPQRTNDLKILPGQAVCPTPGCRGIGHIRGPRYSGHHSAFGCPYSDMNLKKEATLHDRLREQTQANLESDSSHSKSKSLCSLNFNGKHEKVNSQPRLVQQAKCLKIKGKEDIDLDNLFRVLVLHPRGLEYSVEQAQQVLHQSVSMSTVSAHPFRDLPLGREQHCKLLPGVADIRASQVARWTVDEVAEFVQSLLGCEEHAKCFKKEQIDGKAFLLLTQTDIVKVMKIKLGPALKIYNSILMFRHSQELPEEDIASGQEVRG

[3] = target: T2, Lethal(3)malignant brain tumor-like protein 3 (Homo sapiens, UniProt Q96JM7); assay: Inhibition of L3MBTL3 (unknown origin) after 30 mins by AlphaScreen assay; how it was run: as §1
T2 sequence (Q96JM7 whole entry): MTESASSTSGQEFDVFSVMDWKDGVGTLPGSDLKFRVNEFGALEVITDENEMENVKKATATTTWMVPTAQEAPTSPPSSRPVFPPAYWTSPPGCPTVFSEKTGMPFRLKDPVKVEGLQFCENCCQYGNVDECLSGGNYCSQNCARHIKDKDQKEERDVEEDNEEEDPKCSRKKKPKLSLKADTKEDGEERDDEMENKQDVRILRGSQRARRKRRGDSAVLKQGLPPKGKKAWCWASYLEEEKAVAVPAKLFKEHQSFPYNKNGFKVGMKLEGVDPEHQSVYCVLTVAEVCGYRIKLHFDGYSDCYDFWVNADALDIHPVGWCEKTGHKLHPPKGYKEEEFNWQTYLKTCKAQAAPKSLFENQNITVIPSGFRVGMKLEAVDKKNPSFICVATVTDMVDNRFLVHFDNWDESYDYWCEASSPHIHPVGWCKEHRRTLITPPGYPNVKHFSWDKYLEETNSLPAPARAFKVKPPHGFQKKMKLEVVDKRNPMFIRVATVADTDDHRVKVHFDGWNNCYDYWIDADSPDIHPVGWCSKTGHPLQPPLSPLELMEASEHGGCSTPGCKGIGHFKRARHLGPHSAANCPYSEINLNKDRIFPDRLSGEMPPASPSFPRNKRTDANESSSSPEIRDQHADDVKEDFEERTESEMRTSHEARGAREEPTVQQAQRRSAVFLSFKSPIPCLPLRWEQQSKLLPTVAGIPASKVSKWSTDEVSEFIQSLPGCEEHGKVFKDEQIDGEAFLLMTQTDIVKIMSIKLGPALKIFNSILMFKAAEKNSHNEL

[4] = target: T2, Lethal(3)malignant brain tumor-like protein 3; assay: Inhibition of L3MBTL3 (unknown origin) using H4K20me2 as substrate after 30 mins by LNCE-TR-FRET assay

Chain of MBT domain-containing protein 1 (Q05BQ5 whole entry, the tested form may be a part): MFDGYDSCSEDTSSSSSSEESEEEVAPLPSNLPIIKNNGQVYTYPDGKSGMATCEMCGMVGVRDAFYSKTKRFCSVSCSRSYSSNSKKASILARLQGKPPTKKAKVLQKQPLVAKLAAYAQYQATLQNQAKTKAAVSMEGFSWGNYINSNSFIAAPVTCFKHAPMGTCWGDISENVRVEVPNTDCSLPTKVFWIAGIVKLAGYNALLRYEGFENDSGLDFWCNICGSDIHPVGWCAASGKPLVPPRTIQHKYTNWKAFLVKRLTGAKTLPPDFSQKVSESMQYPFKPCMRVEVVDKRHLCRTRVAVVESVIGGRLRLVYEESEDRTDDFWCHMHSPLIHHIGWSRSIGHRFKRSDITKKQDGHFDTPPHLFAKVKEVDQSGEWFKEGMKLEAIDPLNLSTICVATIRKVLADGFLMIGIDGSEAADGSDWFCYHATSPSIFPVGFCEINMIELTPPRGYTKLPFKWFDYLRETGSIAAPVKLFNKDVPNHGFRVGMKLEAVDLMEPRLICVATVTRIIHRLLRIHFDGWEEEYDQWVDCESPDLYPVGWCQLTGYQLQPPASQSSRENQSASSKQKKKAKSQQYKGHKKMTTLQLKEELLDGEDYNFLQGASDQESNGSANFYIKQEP

Compound	IC50 [1] [nM]	IC50 [2] [nM]	IC50 [3] [nM]	IC50 [4] [nM]
CC(C1CCN(C(=O)c2ccc(C(=O)N3CCC(N4CCCC4)CC3)cc2)CC1)N1CCN(C)CC1 (stereo not drawn)	> 10000	> 10000	300	250
CCN1Cc2ccc(NC(=O)c3ccc(C(=O)N4CC5CCC(C4)C5N4CCCC4)cc3)cc2C1 (stereo not drawn)	> 10000	> 10000	240	150
CN1CCC(N2CCN(C(=O)c3ccc(C(=O)N4CCC(N5CCCC5)CC4)cc3)CC2)CC1	> 10000	> 10000	830	770
Cc1cc(C(=O)N2CCC(N3CCCC3)CC2)c(C)cc1C(=O)N1CCC(N2CCCC2)CC1	> 10000	> 10000	210	240
O=C(c1cncc(Br)c1)N1CCC(N2CCCC2)CC1	> 10000	> 10000	3100	4700
O=C(c1ccc(C(=O)N2CCC(N3CCCC3)C2)cc1)N1CCC(N2CCCC2)CC1 (stereo not drawn)	> 10000	> 10000	250	220
O=C(c1ccc(C(=O)N2CCC(N3CCCC3)CC2)cc1)N1CCC(C2CCCN2)CC1 (stereo not drawn)		> 10000	120	92
O=C(c1ccc(C(=O)N2CCC(N3CCCC3)CC2)nc1)N1CCC(N2CCCC2)CC1	> 10000	> 10000	110	61
CN1CCN2CC(NC(=O)c3ccc(C(=O)N4CCC(N5CCCC5)CC4)cc3)CC2C1 (stereo not drawn)	> 10000	> 10000	4600	4500
CN(C)C1CCN(C(=O)c2ccc(C(=O)N3CCC(N4CCCC4)CC3)cc2)CC1	> 10000	> 10000	310	180
O=C(c1ccc(C(=O)N2CCC(N3CCCC3)CC2)c(Br)c1)N1CCC(N2CCCC2)CC1	7800	> 10000	120	74
O=C(c1ccc(C(=O)N2CCC3(CCNC3)C2)cc1)N1CCC(N2CCCC2)CC1 (stereo not drawn)	> 10000	> 10000	1800	2200
O=C(c1ccc(C(=O)N2CCC(N3CCCC3)CC2)c(-c2ccccc2)c1)N1CCC(N2CCCC2)CC1	> 10000	> 10000	66	61
O=C(c1ccc(C(=O)N2CCC(N3CCCC3)CC2)c2ccccc12)N1CCC(N2CCCC2)CC1	5700	> 10000	72	43
O=C(c1ccc(C(=O)N2CCC(N3CCC3)CC2)cc1)N1CCC(N2CCC2)CC1	> 10000	> 10000	400	350
O=C(c1ccc(C(=O)N2CCC(N3CCCC3)CC2)cc1)N1CCCC(N2CCCC2)CC1 (stereo not drawn)	> 10000	> 10000	96	74
O=C(c1ccc(C(=O)N2CCC(N3CCOCC3)CC2)cc1)N1CCC(N2CCCC2)CC1	> 10000	> 10000	1500	1100
O=C(c1ccc(C(=O)N2CCC(N3CCCC3)CC2)c(Cc2ccccc2)c1)N1CCC(N2CCCC2)CC1	6800	> 10000	48	51
O=C(c1ccc(N2CCC(N3CCCC3)CC2)cc1)N1CCC(N2CCCC2)CC1	8200	8400	170	150
C[N+]1(C2CCN(C(=O)c3ccc(C(=O)N4CCC(N5CCCC5)CC4)cc3)CC2)CCCC1	> 10000	> 10000	140	81
O=C(c1ccc(C(=O)N2CC(N3CCCC3)C2)cc1)N1CCC(N2CCCC2)CC1	> 10000	> 10000	330	300

Compound	IC50 [1] [nM]	IC50 [2] [nM]	IC50 [3] [nM]	IC50 [4] [nM]
O=C(c1ccc(S(=O)(=O)N2CCC(N3CCCC3)CC2)cc1)N1CCC(N2CCCC2)CC1	5400	> 10000	99	97
O=C(NCCCN1CCCC1)c1ccc(C(=O)N2CCC(N3CCCC3)CC2)cc1	> 10000	> 10000	680	340
Nc1cc(C(=O)N2CCC(N3CCCC3)CC2)ccc1C(=O)N1CCC(N2CCCC2)CC1	> 10000	> 10000	230	220
O=C(c1ccc(CN2CCC(N3CCCC3)CC2)cc1)N1CCC(N2CCCC2)CC1	8100	> 10000	140	130
O=C(c1c(F)c(F)c(C(=O)N2CCC(N3CCCC3)CC2)c(F)c1F)N1CCC(N2CCCC2)CC1	> 10000	> 10000	210	130
O=C(c1ccc2cc(C(=O)N3CCC(N4CCCC4)CC3)ccc2c1)N1CCC(N2CCCC2)CC1	> 10000	> 10000	690	450
CN(C)C1CCN(C(=O)c2ccc(C(=O)N3CCC(N(C)C)CC3)cc2)CC1	> 10000	> 10000	> 10000	8000
O=C(c1ccc(C(=O)N2CCC(N3CCCC3)CC2)s1)N1CCC(N2CCCC2)CC1	> 10000	> 10000	96	68
O=C(c1ccc(C(=O)N2CC3CCC(C2)C3N2CCCC2)cc1)N1CC2CCC(C1)C2N1CCCC1 (stereo not drawn)	> 10000	> 10000	400	280
O=C(c1ccc(C(=O)N2CCC(N3CCCC3)CC2)cc1)N1CCC(N2CCCCCC2)CC1	9700	> 10000	270	210
O=C(c1ccc(C(=O)N2CCC(N3CCCC3)CC2)c(C(=O)N2CCC(N3CCCC3)CC2)c1)N1CCC(N2CCCC2)CC1	> 10000	> 10000	120	110
O=C(c1ccc(C(=O)N2CCC(N3CCCC3)CC2)c(NCc2ccccc2)c1)N1CCC(N2CCCC2)CC1	> 10000	> 10000	39	50
O=C(c1ccc(C(=O)N2CCC(C3CCCN3)CC2)cc1)N1CCC(C2CCCN2)CC1 (stereo not drawn)	4000	> 10000	640	800
O=C(c1ccc(C(=O)N2CC3(CCNC3)C2)cc1)N1CCC(N2CCCC2)CC1	> 10000	> 10000	3600	2700
O=C(c1ccc(C(=O)N2CCC(N3CCCC3)CC2)cc1)N1CCC(C2CCCCC2)CC1	8100	> 10000	2400	1600
CCN1Cc2ccc(NC(=O)c3ccc(C(=O)N4CCC(N5CCCC5)CC4)cc3)cc2C1	> 10000	> 10000	370	350
CCN1Cc2ccc(NC(=O)c3ccc(C(=O)N4CCC(C5CCCN5)CC4)cc3Nc3ccccc3)cc2C1 (stereo not drawn)	3500	> 10000	170	160
O=C(c1ccc(C(=O)N2CCC(N3CCCC3)CC2)c([N+](=O)[O-])c1)N1CCC(N2CCCC2)CC1	> 10000	> 10000	160	88
O=C(c1ccc(C(=O)N2CCC(N3CCCC3)CC2)c(Oc2ccccc2)c1)N1CCC(N2CCCC2)CC1	9300	> 10000	58	53
O=C(c1ccc(C(=O)N2CC3CNCC3C2)cc1)N1CCC(N2CCCC2)CC1 (stereo not drawn)	> 10000	> 10000	3100	3500
